Source: PubChem BioAssay (several laboratories)
L major viab = inhibitors of Leishmania major promastigote growth | Leishmania major promastigotes, resazurin fluorescence viability | inhibition, % at 10 µM | 200,000 compounds, 9% hits | AID 1063; in the data active = inhibition above about 50%;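 note: promastigotes grown with compound for 44 hours at 28 °C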
S1P4 ag = human S1P4 receptor agonism; O95977; activation, % at 4.98 µM; 220,000 compounds, 0.35% hits; AID 1509; S1P4-expressing cell line, agonist reporter assay; in the data active = activation above about 11%;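 note: 0% = DMSO vehicle and 100% = reference agonist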
MDM2 E3 inh = blocks human Mdm2 ubiquitin ligase activity; signal enhancement, % at 5 µM; Q00987; cell-based MDM2 ubiquitination luciferase reporter, 2 h; 0 = plate control, 100 = twice control, blank-subtracted; 210,000 compounds, 0.11% hits;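 active = signal enhancement of 30% or more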;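 note: luminescence tracks abundance of the self-degrading MDM2-luciferase fusion protein; higher signal means inhibition of MDM2 E3 ligase activity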
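Timing – 2 h compound exposure at 37 °C · Assay system – mammalian cells stably expressing self-ubiquitinating, self-degrading MDM2 E3–luciferase fusion · Amount – 2000 cells seeded into each well · Measure – % luminescence enhancement versus blank-corrected plate control mean · Measured by – SteadyLite luminescence, 15 min reagent step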
S1P4 antagonist = blocks the human S1P4 receptor; AID 1510; 220,000 compounds, 0.26% hits; inhibition, % at 4.98 µM; S1P4-expressing cells, antagonist mode, reporter read-out; in the data active = inhibition above about 29%;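 note: 0% = wells stimulated with agonist and 100% = vehicle wells without agonist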
S1P3 antagonist = blocks the human S1P3 receptor. 170,000 compounds, 0.27% hits. inhibition, % at 4.98 µM. Q99500. CHO S1P3 NFAT-BLA reporter, FRET fluorescence, antagonist mode. AID 485;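 active = inhibition above the plate cutoff, the mean inhibition of test wells on that plate plus 3 SD, cut at about 28% in these data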;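 note: cells challenged with S1P at its EC80 of 0.8 µM; blue over green emission ratio from cleaved BLA substrate after 4 h stimulation; 0% = S1P-stimulated wells and 100% = unstimulated DMSO-only wells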
Target sequence (Q99500 whole entry, looked up): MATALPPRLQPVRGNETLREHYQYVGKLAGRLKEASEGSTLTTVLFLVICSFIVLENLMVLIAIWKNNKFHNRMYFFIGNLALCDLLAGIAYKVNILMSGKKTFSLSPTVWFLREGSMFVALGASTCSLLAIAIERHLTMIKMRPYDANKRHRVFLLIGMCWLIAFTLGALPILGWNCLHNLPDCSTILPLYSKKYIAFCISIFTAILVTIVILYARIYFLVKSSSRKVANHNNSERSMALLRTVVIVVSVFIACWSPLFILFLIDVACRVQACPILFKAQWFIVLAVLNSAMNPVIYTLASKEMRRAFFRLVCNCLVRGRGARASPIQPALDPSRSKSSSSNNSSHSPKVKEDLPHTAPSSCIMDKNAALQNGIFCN
* hit, by the source's call; . = no result shown. The entries come from a sample that favours hits as a whole.

SMILES | L major viab | S1P4 ag | MDM2 E3 inh | S1P4 antagonist | S1P3 antagonist
Cc1nc(NC2=NCN(CCc3ccccc3)CN2)nc2c(C)cccc12 | 95.8* | 1.7 | . | -9.3 | -2.8
COc1ccccc1NC(=O)Nc1ccncc1 | 97.2* | 1.3 | -16.6 | -3.0 | -2.6
CCC(C)(C)n1nnnc1C(c1ccncc1)N1CCN(c2cccc(OC)c2)CC1 (stereo unspecified) | 53.8* | 0.6 | -15.1 | -6.8 | -11.8
CC(C)C(=O)Nc1cccc(S(=O)(=O)c2cccc(NC(=O)C(C)C)c2)c1 | 65.9* | -1.1 | -5.4 | 1.6 | .
Fc1ccccc1OCCCCCN1CCCC1 | 71.5* | -0.8 | -13.0 | -6.1 | -2.7
Cc1cccc(/C=N\Nc2nnc(-c3ccccc3)c(=O)[nH]2)c1 | 68.2* | 0.1 | -10.3 | -17.5 | 1.2
COC(=O)c1cc2cc(NS(=O)(=O)c3ccc(C)cc3)ccc2s1 | 100.3* | 1.8 | -7.2 | -9.3 | .
Cc1ccc(NC(=O)CS(=O)CC(=O)N(c2ccc(C)cc2)C(C)C(=O)NC2CCCCC2)cc1 (stereo unspecified) | -7.1 | 1.6 | . | -6.8 | .
Cc1ccc(Cl)cc1N1CCN(S(=O)(=O)c2ccc3c(c2)oc(=O)n3C)CC1 | 7.2 | 2.4 | -4.7 | 2.9 | -20.2
Cc1ccc(S(=O)(=O)CC(CN2CCOCC2)N2CCOCC2)cc1 (stereo unspecified) | -3.7 | 1.6 | -7.3 | -3.4 | -20.9
O=C(O)c1nnn(-c2cccc(C(F)(F)F)c2)c1-c1ccccc1 | . | -2.1 | -11.7 | 15.1 | -2.7
CC(C)(c1ccccc1)c1ccc(OCCn2cnc3ccccc3c2=O)cc1 | -0.9 | 1.7 | -12.3 | 1.6 | .
COc1ccccc1N1CCN(C2CCN(C(=O)COc3cccc(C)c3)CC2)CC1 | 55.9* | -1.8 | 4.8 | -34.3 | -13.2
Cc1cccc(N2CCN(C(=O)Cc3ccc(-n4c(=O)[nH]c5ccsc5c4=O)cc3)CC2C)c1 (stereo unspecified) | 55.9* | 0.3 | -4.1 | -17.1 | -14.4
Cc1csc(SC(C)C(=O)Nc2ccc(Cl)cn2)n1 (stereo unspecified) | -4.4 | 0.5 | 6.8 | -9.0 | .
Cc1ccc2oc(-c3cccc(NC(=S)NC(=O)c4cccs4)c3)nc2c1 | -2.3 | 1.2 | -14.9 | -6.4 | -10.3
Brc1ccccc1Cn1c(-c2cscn2)nc2ccccc21 | 29.1 | 0.4 | -13.3 | 8.0 | .
OCCC1CN(Cc2nc3c(s2)CCCC3)CCN1CCc1ccccc1 (stereo unspecified) | 75.7* | -0.6 | -7.8 | 13.0 | 6.9
CC(C)N1CC=C2C(C#N)=C(N)C(C#N)(C#N)C(c3ccccc3)C2C1 (stereo unspecified) | -3.3 | 1.2 | 5.8 | -13.7 | .
O=C(O)/C=C1\NC(=O)c2ccccc21 | 1.9 | 1.7 | -23.9 | -6.8 | .
Cc1ccc2c(C)nc(N/C(N)=N/S(=O)(=O)c3ccc([N+](=O)[O-])cc3)nc2c1 | 88.2* | 1.7 | -9.0 | -6.4 | 8.0
CCOc1ccc(CN2CCN(Cc3nc(C(C)C)cs3)CC2CCO)cc1 (stereo unspecified) | 81.1* | -1.0 | 6.5 | -16.5 | 21.1
CCC(=O)N1CCN(c2ccccc2NC(=S)NC(=O)c2cccc([N+](=O)[O-])c2)CC1 | 61.2* | 0.3 | -16.4 | -2.2 | -16.0
O=C1CCCCC/C1=N/Nc1ccc(OCc2ccccc2)cc1 | . | 0.3 | -16.8 | 13.2 | 13.8
O=c1c2cnn(-c3ccccc3Cl)c2ncn1Cc1cccnc1 | -0.2 | 1.2 | -12.2 | -3.3 | -20.5
SMILES | L major viab | S1P4 ag | MDM2 E3 inh | S1P4 antagonist | S1P3 antagonist
COc1cccc(NC(=O)Cn2c(=O)n(CC3CCCO3)c(=O)c3ccccc32)c1 (stereo unspecified) | 3.0 | 0.1 | -20.9 | -1.4 | .
O=C(OCc1nc2ccc(Cl)cc2n1CCO)c1ccc(O)cc1 | 53.8* | -2.1 | -9.2 | 13.0 | 2.9
Cc1ccc(C)c(N/N=C2\CCCNC2=O)c1 | 78.0* | -1.6 | -6.9 | -10.1 | -11.3
O=C(Cc1cccs1)Nc1ccon1 | -4.6 | 1.1 | -6.2 | 0.9 | 94.2*
C=CCNc1nc(N2CCCC2)nc2ccccc12 | 99.7* | -2.3 | -18.5 | -0.9 | 10.1
CCOC(=O)c1ccc(N2CCN(c3ccccc3F)CC2)c(NC(=O)Nc2ccccc2)c1 | 97.2* | -3.0 | -19.3 | -5.3 | 15.0
CCC(C)c1ccc(NC(=O)COC(=O)C2=COCCO2)cc1 (stereo unspecified) | 0.7 | 0.2 | -12.1 | 4.9 | .
CC(=O)c1nc(N2C(=O)CC(Cc3cc(C)cc(C)c3)C2=O)sc1C (stereo unspecified) | 53.6* | -1.1 | -12.3 | -2.9 | -5.1
CC(C(=O)Nc1ccccc1Sc1ccccc1)N(c1ccccc1)S(C)(=O)=O (stereo unspecified) | 99.3* | 0.0 | 2.0 | -16.9 | .
CCCCN(CCCC)S(=O)(=O)c1ccc(NC(=O)c2cccs2)cc1 | 93.8* | -0.8 | -67.4 | -14.6 | .
O=C(CSc1ccc(-c2ccco2)nn1)c1ccccc1 | 12.2 | 0.0 | -1.6 | -3.4 | -4.9
Cc1ccc(N=Cc2cc(Cc3ccccc3Cl)cc([N+](=O)[O-])c2O)c(O)c1 | 72.8* | 1.9 | -18.1 | -1.5 | -17.6
Cc1cc(N/N=C/c2ccccc2Br)nc2ccccc12 | 52.3* | -0.6 | -18.6 | 2.5 | -4.2
CCNC(=O)C1CC(=O)N(CCCc2ccccc2)C(=Nc2ccccc2)S1 (stereo unspecified) | . | 0.6 | -5.8 | 2.8 | -0.1
O=C(O)CC(NC(=O)C(c1ccccc1)c1ccccc1)c1cccc([N+](=O)[O-])c1 (stereo unspecified) | . | -1.4 | -12.4 | 5.4 | -1.9
COc1ccc(NC(=O)NCCN2CCN(c3cccc(Cl)c3)CC2)cc1 | 85.2* | 0.3 | 5.8 | -10.4 | 10.1
CCc1ccccc1NC(=S)N(CCc1ccncc1)C(C)C | -0.4 | -2.2 | -14.8 | 7.6 | -19.4
Cc1nn(-c2ccc([N+](=O)[O-])cc2)c2c1C(c1ccc(OC(F)F)cc1)N1C(=N2)C(=O)Nc2ccccc21 (stereo unspecified) | 68.0* | 1.4 | -23.0 | -14.5 | 4.5
S=C(Nc1ccccc1)Nc1nc2ccccc2n1CCOc1ccccc1 | 51.2* | 1.3 | -3.2 | -0.5 | .
CCS(=O)(=O)Nc1cccc(C2=NN(S(=O)(=O)c3ccc(C)cc3)C(c3ccco3)C2)c1 (stereo unspecified) | 33.1 | -2.1 | -27.4 | -9.7 | -20.3
COc1ccc(CCN2C(=O)NC(NC(=O)CC(C)C)(C(F)(F)F)C2=O)cc1OC (stereo unspecified) | 45.3 | -0.6 | -5.7 | -28.6 | -5.1
Cc1cccnc1NC(=O)C(C)N1C(=O)c2ccccc2C1=O (stereo unspecified) | . | -2.0 | -18.0 | 2.8 | 9.9
COc1ccccc1NS(=O)(=O)c1cc(NC(=O)Nc2ccccc2)ccc1N1CCCCC1 | 91.1* | -0.9 | -22.9 | 28.4 | 4.8
COc1ccc(/C=C/C(=O)c2cc(F)ccc2OC(=O)c2ccc(OC)c(OC)c2)cc1OC | 92.1* | -0.8 | -5.0 | 25.4 | 5.3
Fc1ccc(Sc2cc(Cl)c(-c3ccccc3)nn2)cc1 | 14.4 | 0.2 | -13.1 | -5.7 | .
Cc1c(Cl)cccc1NC(=S)N1CCCN(Cc2ccc(F)cc2)C1 | 89.2* | -0.2 | 7.4 | -2.6 | 5.0
Oc1ccccc1NCC(O)Cn1ccc2ccccc21 (stereo unspecified) | 39.8 | 0.8 | -16.1 | 6.2 | -12.9
